Assay results as given in publication PMC6301076 (Bioorganic & medicinal chemistry letters, 2018).
“And” between values parts separate entries of the source, which are not always exact repeats. Equal values may be shown once. Read-outs that look alike come from different tables or passages of the source. Marks after values point to notes of the source that are not given here.

Columns and labels:
[1] = In vitro intrinsic clearance in human liver microsomes; format: in vitro ADME; conditions: absence of co-factor
Procedure, shortened: (§1)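 Test compound incubated with human or mouse liver microsomes. Control incubations without NADPH detect cofactor-independent degradation, such as by non-specific microsomal esterases. Read-out is intrinsic clearance, also expressed as in vitro half-life.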

S. mansoni [2] = experiment: In vivo antischistosomal activity in S. mansoni-infected mice; conditions: 1 × 100 mg/kg po
[3] = Aqueous solubility by nephelometry; format: physicochemical; conditions: concentration range; for Sol2.0: 0.01 M HCl (approx. pH 2.0); for Sol6.5: pH 6.5 phosphate buffer
[4] = In vitro intrinsic clearance in mouse liver microsomes; format: in vitro ADME; conditions: absence of co-factor
Procedure, shortened: as §1

S. mansoni [5] = conditions: cited from earlier work; for single oral dose ED50: S. mansoni mouse model
[6] = system: cultured adult S. mansoni; conditions: cited from earlier work
[7] = Plasma exposure after oral administration to mice; format: in vivo; conditions: 100 mg/kg, plasma concentration versus time profile
schistosomula (NTS) = conditions: 10 μM concentration; cited from earlier work
[8] = after 100 mg/kg oral dose of Ro 13-3978 to mice; cited from earlier work

Structure (SMILES) | Sol2.0 [3] | Sol6.5 [3] | also measured
CCOC(=O)C(C)(C)NC(=O)Nc1ccc(F)c(C(F)(F)F)c1 [compound 13] | 3.1-6.3/3.1-6.3 μg/mL | 3.1-6.3/3.1-6.3 μg/mL | stability in control microsomal incubations [1]: underwent non-NADPH mediated degradation; S. mansoni WBR (S. mansoni [2]): 70^f %; stability in control microsomal incubations [4]: underwent non-NADPH mediated degradation
O=C(Nc1ccc(F)c(C(F)(F)F)c1)NC1(C(=O)O)CC1 [compound 8] | >100/>100 μg/mL | >100/>100 μg/mL | –
CC(C)(C(=O)O)n1c(=O)[nH]c2cc(C(F)(F)F)c(F)cc21 [compound 10] | 50 to 100 µg/mL | – | –
O=C(Nc1ccc(F)c(C(F)(F)F)c1)NC1(C(=O)O)CCC1 [compound 9] | 50 to 100 µg/mL | – | –
CC(C)(NC(=O)Cc1ccc(F)c(C(F)(F)F)c1)C(=O)O [compound 6] | 50 to 100 µg/mL | 25 to 50 µg/mL | –
CC(C)(C(=O)O)N1CCCN(c2ccc(F)c(C(F)(F)F)c2)C1=O [compound 4] | >100/>100 μg/mL | >100/>100 μg/mL | –
CC1(C)NC(=O)N(c2ccc(F)c(C(F)(F)F)c2)C1=O [Ro 13-3978, reference compound] | – | – | single oral dose ED50 (S. mansoni [5]): 15 mg/kg; effect on cultured adult S. mansoni [6]: little effect
CC(C)(CC(=O)Nc1ccc(F)c(C(F)(F)F)c1)C(=O)O [compound 5] | 25-50/25-50 μg/mL | 25-50/25-50 μg/mL | –
CC(C)(C(=O)O)N1Cc2cc(F)c(C(F)(F)F)cc2NC1=O [compound 11] | 50 to 100 µg/mL | – | –
O=C(O)CNC(=O)Nc1ccc(F)c(C(F)(F)F)c1 [compound 7] | >100/>100 μg/mL | >100/>100 μg/mL | –
CC(C)(NC(=O)Nc1ccc(F)c(C(F)(F)F)c1)C(=O)O [compound 2] | 25 to 50 µg/mL | – | S. mansoni WBR (S. mansoni [5]; 1 × 100 mg/kg po, S. mansoni-infected mice, ref 4 (Wang et al.), 100 mg/kg): 67% and 67^d %; activity against cultured adult S. mansoni ([6]; 10 μM concentration): no activity; oral absorption [7]: rapid and extensive absorption; activity against schistosomula (NTS) (schistosomula (NTS)): no activity; exposure relative to that of Ro 13-3978, based on AUC0-24h [8]: < 1%
CC(C)(NC(=O)Nc1ccc(F)c(C(F)(F)F)c1)C(N)=O [compound 12] | 50-100/50-100 μg/mL | 50-100/50-100 μg/mL | –
O=C(C1CCCCC1)N1CC(=O)N2CCc3ccccc3C2C1 (stereo not drawn) [praziquantel, reference compound] | – | – | single oral dose ED50 (S. mansoni [5]): 172 mg/kg
CC(C)(NC(=O)Nc1ccccc1)C(=O)O [compound 3] | – | 50 to 100 µg/mL | –
